TRPC6 activator = mouse TRPC6 channel activation. B-score at 10 µM. 310,000 compounds, 0.13% hits. HEK293-TRPC6 membrane potential dye fluorescence; active compounds read high. Q61143;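 active = B-score of the integrated fluorescence ratio above library mean plus 3 SD, and starting fluorescence ratio within library mean plus 5 SD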;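 also: higher score means more depolarization so channel activation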
CR mimetic SO = yeast age-related superoxide inhibition as caloric restriction mimetic. S. cerevisiae aged cells, superoxide DHE fluorescence; active compounds read low. superoxide response (% of plate mean), % at 10 µM. 330,000 compounds, 0.18% hits. AID 2690;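 active = superoxide response under a set limit, about three screen SD below normal, cut at about 65% in these data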;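 also: yeast aged for seven days with compound at 30 °C before DHE staining; 100% = average MFI of all compound-treated wells on the plate with controls excluded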
TRPC6 inhibitor = mouse TRPC6 channel inhibition | HEK293-TRPC6, membrane potential dye, ACh-evoked depolarization; active compounds read low | AID 2553 | B-score at 10 µM | Q61143 | 310,000 compounds, 1.1% hits;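 active = B-score under library mean minus 3 SD, initial fluorescence not abnormally high, positive integrated signal ratio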;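 also: B-score derived from integrated fluorescence ratio over the kinetic read; more negative B-score means stronger inhibition of depolarization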
TRPC4 act = opens the mouse TRPC4 cation channel; HEK293 TRPC4beta/mu-opioid, Fluo4 calcium fluorescence; active compounds read high; B-score at 10 µM; 310,000 compounds, 0.49% hits; AID 2237;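 active = B-score above 5 SD of library B-scores, and initial fluorescence ratio not above library mean plus 5 SD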;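 also: positive B-score marks a calcium rise read as TRPC4 activation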
Target sequence (Q9QUQ5 whole entry, looked up): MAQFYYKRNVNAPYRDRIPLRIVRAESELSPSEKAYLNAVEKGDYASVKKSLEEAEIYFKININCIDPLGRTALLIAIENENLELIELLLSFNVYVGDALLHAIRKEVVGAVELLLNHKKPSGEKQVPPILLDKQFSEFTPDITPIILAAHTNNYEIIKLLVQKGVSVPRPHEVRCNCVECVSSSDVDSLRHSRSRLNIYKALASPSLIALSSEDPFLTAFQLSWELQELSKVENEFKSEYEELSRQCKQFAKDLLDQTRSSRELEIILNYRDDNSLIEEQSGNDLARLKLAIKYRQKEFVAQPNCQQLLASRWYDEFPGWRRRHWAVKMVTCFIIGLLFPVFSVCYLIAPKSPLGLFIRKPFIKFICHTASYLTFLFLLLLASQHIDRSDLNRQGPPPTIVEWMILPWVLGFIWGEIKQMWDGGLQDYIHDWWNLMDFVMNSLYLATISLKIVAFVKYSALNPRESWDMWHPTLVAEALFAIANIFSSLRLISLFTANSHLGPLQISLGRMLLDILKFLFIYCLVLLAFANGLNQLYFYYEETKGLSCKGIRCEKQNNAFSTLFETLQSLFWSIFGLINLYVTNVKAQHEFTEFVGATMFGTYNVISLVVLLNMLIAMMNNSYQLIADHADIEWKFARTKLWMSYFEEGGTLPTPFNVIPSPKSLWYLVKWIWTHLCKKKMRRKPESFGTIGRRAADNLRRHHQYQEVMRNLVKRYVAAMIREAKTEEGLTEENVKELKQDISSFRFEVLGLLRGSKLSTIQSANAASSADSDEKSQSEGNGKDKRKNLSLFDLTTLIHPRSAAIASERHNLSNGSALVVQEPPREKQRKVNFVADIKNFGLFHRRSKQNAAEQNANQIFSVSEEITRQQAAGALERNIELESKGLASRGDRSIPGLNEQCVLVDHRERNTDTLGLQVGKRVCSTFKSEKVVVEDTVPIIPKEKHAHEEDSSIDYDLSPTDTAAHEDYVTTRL
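Test system: HEK293 cells stably co-expressing mouse TRPC4beta and mu-opioid receptor | Schedule: Fluo4 dye loading 45 min at room temperature, 110 s recording | Measured by: Kinetic Fluo4 calcium fluorescence, 5 s baseline at 1 Hz | Evaluation: B score of integrated ratio | Controls: Buffer (low) and maximal DAMGO (high)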
TRPC4 inh = inhibitors of mouse TRPC4 channel | B-score at 10 µM | 300,000 compounds, 0.39% hits | HEK293 TRPC4beta/mu-opioid, DAMGO-evoked Fluo4 calcium flux; active compounds read low;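 active = B-score over 3 SD under the library average, no early fluorescence shift, positive overall ratio signal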
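Material: HEK293 cells with stable TRPC4beta plus mu-opioid receptor expression / Probe or stimulus: DAMGO in two steps, submaximal then maximal / Compound: single concentration per test compound / Technique: kinetic Fluo4 fluorescence imaging of calcium influx / Read-out: per-well B score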
TRPC4 potent = allosterically enhances the mouse TRPC4 cation channel; 310,000 compounds, 0.42% hits; B-score at 10 µM; AID 2227; HEK293 TRPC4beta/mu-opioid, DAMGO EC20, Fluo-4 Ca2+ flux; active compounds read high;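 active = B-score of calcium response area above 5 SD of library B-scores, with initial fluorescence ratio within 5 SD of library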;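 also: B-score of integrated fluorescence ratio over time as area under calcium response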
* = called active by the depositor; i = inactive; . = no result shown. Sampled rows, rich in hits. Any-hit rate of the full collection: about 2.3%.

SMILES	TRPC6 activator	CR mimetic SO	TRPC6 inhibitor	TRPC4 act	TRPC4 inh	TRPC4 potent
Cc1nc2cc(CO)ccc2n1C	i	97	i	i	i	i
CCOc1ccc(C(=O)NCC(c2cccs2)N(C)C)cc1 (centres undefined)	i	119	i	50*	i	i
O=C(CC1C(=O)NCCN1C(=O)Nc1ccccc1)Nc1cccc(Cl)c1 (centres undefined)	i	82	i	i	i	i
O=C(O)c1ccn2c(C(=O)c3ccc(Cl)cc3)c(-c3ccccc3)cc2c1	i	102	i	i	-6*	i
Cc1ccc(-n2c(-c3ccccc3)c[n+]3c2CCC3)cc1	i	87	i	i	i	i
CC/C(CC(C)(C)c1ccccc1)=N\O	i	85	i	i	i	i
COc1ccc(CCN=C(N)C(C)c2ccccc2)cc1OC (centres undefined)	i	100	i	i	i	i
Cc1cccc(-n2c(SC(C)C(=O)O)nc3sc4c(c3c2=O)CCCC4)c1 (centres undefined)	i	102	i	i	i	i
COc1ccccc1N(C(=O)c1snc(C(N)=O)c1N)C(C(=O)NC1CCCC1)c1ccc2ncccc2c1 (centres undefined)	i	102	i	i	-6*	i
CC(C)CN(CC(C)C)c1nc(N)c(C#N)c(CC#N)c1C#N	i	98	i	i	-6*	i
COCCn1c(SCc2ccc(OC)c(F)c2)nc2ccccc2c1=O	i	102	i	i	-7*	i
COc1ccc2nc3cc(Cl)ccc3c(Nc3cc(CN4CCCC4)c(O)c(CN4CCCC4)c3)c2n1	i	104	-6.6*	i	i	i
CN1CCN(CC(=O)Nc2c(C#N)cnn2-c2ccccc2)CC1	i	110	i	59*	i	i
O=C(NNS(=O)(=O)c1ccc(F)cc1)C1CC(c2cccnc2)=NO1 (centres undefined)	i	96	i	i	i	i
NCCCCCCNS(=O)(=O)c1cccc2c(Cl)cccc12	i	95	i	95*	i	i
Cc1c(CN2CCCCC2)c(O)n(CCCO)c(=O)c1C#N	i	118	i	i	i	i
O=C(Cc1cccs1)NNC(=S)NC(=O)c1ccc(F)c(F)c1	i	91	i	60*	i	i
COc1ccccc1CCC(=O)Nc1cc(S(=O)(=O)N2CCCCC2)ccc1N1CCN(C)CC1	i	89	i	134*	i	i
O=C(Nc1cccc(Cl)c1)c1cnn2cccnc12	i	101	i	i	.	34*
S=c1[nH]nc(-c2cc3c(s2)-c2ccccc2CC3)o1	i	157	i	i	-6*	i
CN(C)C(CNC(C(=O)Nc1ccc(F)cc1)c1ccccc1)c1ccccc1 (centres undefined)	i	85	i	139*	i	i
Cc1ccc(-n2c(-c3ccccc3)c[n+]3c2CCc2ccccc2-3)c(C)c1	i	120	-5.5*	i	i	i
CCn1nccc1C(=O)Nc1cc(Cl)cc(Cl)c1	i	109	i	i	-5*	i
CCCn1c(N2CCN(C(=O)Nc3ccccc3)CC2)nc2ccccc21	i	92	i	i	i	i
COc1ccc(C2=NN(C(=O)/C=C/c3ccccc3)C(c3ccccc3)C2)c(OC(C)=O)c1 (centres undefined)	i	91	i	i	i	i
SMILES	TRPC6 activator	CR mimetic SO	TRPC6 inhibitor	TRPC4 act	TRPC4 inh	TRPC4 potent
NC(=O)c1nsc(C(=O)N(Cc2ccccc2F)C(C(=O)NCC2CCCO2)c2ccc(F)cc2)c1N (centres undefined)	i	111	i	i	-8*	i
O=C(COc1ccc(C2SCCS2)cc1)NNC(=O)C(Cl)Cl	i	97	i	i	i	i
Cc1ccsc1C(=O)NC1CCCN(Cc2ccc(Cl)cc2)C1 (centres undefined)	i	109	i	75*	i	i
CCOc1ccccc1-n1c(SCC(=O)Nc2nccs2)nnc1-c1ccoc1C	i	105	i	i	-6*	i
CCn1nc(C(=O)NNC(=O)c2cc(Cl)ccc2OC)c2ccccc2c1=O	.	108	.	.	.	.
O=C(COc1ccccc1)NCC(=O)N/N=C/c1ccc(Cl)cc1	i	93	i	i	i	i
O=C(CCNS(=O)(=O)c1c(Cl)cccc1Cl)OCC(=O)c1ccccc1	i	98	i	i	i	i
O=C(NCCOc1ccccc1)C1Nc2ccc(C(F)(F)F)cc2C2c3ccccc3CC12 (centres undefined)	i	106	i	i	i	i
O=c1c2cc3c(=O)n(-c4ccccc4O)c(=O)c3cc2c(=O)n1-c1ccccc1O	i	102	i	i	i	i
CO/N=C/c1ccc(N2CCN(C(=O)c3cccc(C(F)(F)F)c3)CC2)c([N+](=O)[O-])c1	i	98	i	i	i	i
Cc1onc(-c2c(Cl)cccc2Cl)c1C(=O)O/N=C(\C#N)c1c(Cl)cccc1Cl	i	123	i	i	i	i
O=C(c1cc2ccccc2oc1=O)N1CCN(CCc2ccccc2)CC1	i	86	i	i	i	i
O=C(NC1CCCN(Cc2ccc(Cl)cc2)C1)c1ccoc1 (centres undefined)	i	121	i	43*	i	i
CC(C)(C)OC(=O)NC(Cc1ccccc1)C(=O)O (centres undefined)	i	100	i	i	i	i
CCOC(=O)c1ccccc1NC(=O)c1ccc(F)cc1	i	97	i	i	i	i
Cc1cc(NS(=O)(=O)c2ccc(NC(=O)c3oc4ccccc4c3C)cc2)no1	i	83	i	i	i	i
O=[N+]([O-])c1cccc(S(=O)(=O)c2ccc(NCCO)c([N+](=O)[O-])c2)c1	i	133	i	i	i	i
CCc1ccccc1Nc1nc2ccccc2[nH]1	i	94	i	i	-5*	i
CC[C@@H](C(=O)[C@@H](C)[C@@H](O)[C@H](C)CCc1ccc(C)c(O)c1C(=O)O)[C@H]1O[C@](CC)([C@H]2CC[C@](O)(CC)[C@H](C)O2)C[C@@H]1C	i	76	i	160*	i	i
CCN1CCN(c2cc(C)c3cc(NC(=O)CCC(=O)N4CCN(c5ccccc5)CC4)ccc3n2)CC1	i	98	i	i	i	i
CC(C)(Oc1ccc(Cl)cc1)C(=O)NCC(c1ccco1)N1CCCCC1 (centres undefined)	i	105	i	i	i	i
CS(=O)(=O)c1ccc(CNC(=O)[C@]2(C(F)(F)F)C[C@H](CCc3ccccc3)CCCO2)cc1	i	99	i	i	i	i

Screening results deposited in PubChem by several laboratories.
